Reference: ChEMBL document CHEMBL1165988, “Dithiolopyrrolone antibiotic formation induced by adding valeric acid to the culture broth of Saccharothrix algeriensis” (2010)
≈ marks a conversion by molar mass, not a printed value.

What was measured:
Type in all cases: functional
[1] = tested on: Agrobacterium tumefaciens; experiment: Antimicrobial activity against Agrobacterium tumefaciens no. 2410 LB after 24 to 48 hrs by agar dilution method
Method in brief: (§1)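 MIC determined by conventional agar dilution on ISP2 medium; bacterial plates incubated at 37 °C and read for growth inhibition after 24-48 h; each test repeated four times.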

Pseudomonas aeruginosa = experiment: Antimicrobial activity against Pseudomonas aeruginosa CIP A22 after 24 to 48 hrs by agar dilution method; method in brief: as §1
Umbelopsis ramanniana = experiment: Antimicrobial activity against Mucor ramannianus NRRL 1829 after 48 to 72 hrs by agar dilution method
Method in brief: (§2)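 Filamentous fungi and yeasts tested by conventional agar dilution on ISP2 medium to give MIC; plates incubated at 28 °C and read after 48-72 h; each test repeated four times.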

Fusarium graminearum = experiment: Antimicrobial activity against Fusarium graminearum after 48 to 72 hrs by agar dilution method
Method in brief: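 Agar dilution MIC on ISP2 medium; fungal plates incubated 48-72 h at 28 °C; each test repeated four times.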

Heyndrickxia coagulans = experiment: Antimicrobial activity against Bacillus coagulans CIP 6625 after 24 to 48 hrs by agar dilution method; method in brief: as §1
Candida albicans = experiment: Antimicrobial activity against Candida albicans IPA 200 after 48 to 72 hrs by agar dilution method; method in brief: as §2
Aspergillus carbonarius = experiment: Antimicrobial activity against Aspergillus carbonarius M333 after 48 to 72 hrs by agar dilution method; method in brief: as §2
Fusarium equiseti = experiment: Antimicrobial activity against Fusarium equiseti after 48 to 72 hrs by agar dilution method; method in brief: as §2
Bacillus subtilis = experiment: Antimicrobial activity against Bacillus subtilis ATCC 6633 after 24 to 48 hrs by agar dilution method; method in brief: as §1
Klebsiella pneumoniae = experiment: Antimicrobial activity against Klebsiella pneumoniae CIP 82.91 after 24 to 48 hrs by agar dilution method; method in brief: as §1
Listeria monocytogenes = experiment: Antimicrobial activity against Listeria monocytogenes CIP 82110 after 24 to 48 hrs by agar dilution method; method in brief: as §1
Salmonella enterica = experiment: Antimicrobial activity against Salmonella enterica CIP 81.3 after 24 to 48 hrs by agar dilution method; method in brief: as §1
Fusarium oxysporum = experiment: Antimicrobial activity against Fusarium oxysporum f.sp. lini (Foln 3-5) after 48 to 72 hrs by agar dilution method; method in brief: as §2
Fusarium culmorum = experiment: Antimicrobial activity against Fusarium culmorum after 48 to 72 hrs by agar dilution method; method in brief: as §2
Penicillium expansum = experiment: Antimicrobial activity against Penicillium expansum after 48 to 72 hrs by agar dilution method; method in brief: as §2
Staphylococcus aureus = experiment: Antimicrobial activity against Staphylococcus aureus CIP 7625 after 24 to 48 hrs by agar dilution method; method in brief: as §1
Micrococcus luteus = experiment: Antimicrobial activity against Micrococcus luteus ATCC 9314 after 24 to 48 hrs by agar dilution method; method in brief: as §1
Escherichia coli = experiment: Antimicrobial activity against Escherichia coli ATCC 10536 after 24 to 48 hrs by agar dilution method; method in brief: as §1
Fusarium verticillioides = experiment: Antimicrobial activity against Fusarium moniliforme after 48 to 72 hrs by agar dilution method; method in brief: as §2
Saccharomyces cerevisiae = experiment: Antimicrobial activity against Saccharomyces cerevisiae ATCC 4226 after 48 to 72 hrs by agar dilution method; method in brief: as §2

Structure (SMILES)	MIC [1] [µg/mL]	MIC (Pseudomonas aeruginosa) [µg/mL]	MIC (Umbelopsis ramanniana) [µg/mL]	MIC (Fusarium graminearum) [µg/mL]	MIC (Heyndrickxia coagulans) [µg/mL]	MIC (Candida albicans) [µg/mL]	MIC (Aspergillus carbonarius) [µg/mL]	MIC (Fusarium equiseti) [µg/mL]	MIC (Bacillus subtilis) [µg/mL]	MIC (Klebsiella pneumoniae) [µg/mL]	MIC (Listeria monocytogenes) [µg/mL]	MIC (Salmonella enterica) [µg/mL]	MIC (Fusarium oxysporum) [µg/mL]	MIC (Fusarium culmorum) [µg/mL]	MIC (Penicillium expansum) [µg/mL]	MIC (Staphylococcus aureus) [µg/mL]	MIC (Micrococcus luteus) [µg/mL]	MIC (Escherichia coli) [µg/mL]	MIC (Fusarium verticillioides) [µg/mL]	MIC (Saccharomyces cerevisiae) [µg/mL]
CCCCC(=O)Nc1c2sscc-2n(C)c1=O [VALERYLPYRROTHINE]	> 100	> 100	10 (≈ 37 µM)	75 (≈ 277 µM)	20 (≈ 74 µM)	20 (≈ 74 µM)	20 (≈ 74 µM)	20 (≈ 74 µM)	20 (≈ 74 µM)	> 100	> 100	> 100	50 (≈ 185 µM)	20 (≈ 74 µM)	20 (≈ 74 µM)	75 (≈ 277 µM)	40 (≈ 148 µM)	> 100	75 (≈ 277 µM)	10 (≈ 37 µM)
Cn1c2cssc-2c(NC=O)c1=O [FORMYLPYRROTHINE]	> 100	> 100	10 (≈ 46.7 µM)	40 (≈ 187 µM)	2 (≈ 9.33 µM)	75 (≈ 350 µM)	50 (≈ 233 µM)	10 (≈ 46.7 µM)	2 (≈ 9.33 µM)	> 100	20 (≈ 93.3 µM)	> 100	30 (≈ 140 µM)	10 (≈ 46.7 µM)	3 (≈ 14 µM)	2 (≈ 9.33 µM)	3 (≈ 14 µM)	40 (≈ 187 µM)	75 (≈ 350 µM)	75 (≈ 350 µM)
CCC(=O)Nc1c2sscc-2n(C)c1=O [AUREOTHRICIN]	> 100	> 100	20 (≈ 82.5 µM)	75 (≈ 310 µM)	20 (≈ 82.5 µM)	75 (≈ 310 µM)	40 (≈ 165 µM)	20 (≈ 82.5 µM)	20 (≈ 82.5 µM)	> 100	> 100	> 100	40 (≈ 165 µM)	20 (≈ 82.5 µM)	20 (≈ 82.5 µM)	100 (≈ 413 µM)	20 (≈ 82.5 µM)	75 (≈ 310 µM)	75 (≈ 310 µM)	40 (≈ 165 µM)
